Variants at the floor of the assay were thinned out.
B1: tRNA (parent)
chain: GUUCCGUUGGCGUAAUGGUAACGCGUCUCCCUCCUAAGGAGAAGACUGCGGGUUCGAGUCCCGUACGGAACG

Variants of: B1
Assay: yeast fitness relative to wild type (ratio to wild type); higher = fitter; tRNA-Arg(CCU), competitive growth, 37 C, YPD
How it was run: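 Changes in genotype frequencies gave Darwinian fitness relative to wild type. Frequencies were read by 100-nucleotide paired-end sequencing of gene amplicons before and after pooled Saccharomyces cerevisiae strains, carrying tRNA-Arg(CCU) gene variants at the native locus, were competed in YPD at 37°C for 24 hours in six replicates. A genotype was kept only with ≥ 100 starting reads, and estimates < 0.5 were set to 0.5.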
In the case of GUUCCGUCGGCGUAAUGGUAAUGCGUCUCCCUCCUAAGGAGAAGACUGCGGGAUCGAGUCCCGUACGGAACG [U8C C22U U53A], the yeast fitness is reported as at most 0.5. In the case of GUUCCGUCGGCGUAAUGGUAACGCGUCUCCCUCCUAAGGAGAAGCCUGCGGGUUCGAGUCCCGUAUGGAACG [U8C A45C C66U], the yeast fitness is reported as 0.626. For GUUCCGUCGGGGUAAUGGUAACGCGUCUCCCUCCUAAGGAGAAGACUGCGGGUUCGAGUCCCGUACGGAACG [U8C C11G], the yeast fitness was 0.686. In the case of GUUCCGUCGGAGUAAUGGUAACGCGUCUCCCUCCUAAGGAGAAGACUGCGGGUUCGAGUCCCGUACGGAACG [U8C C11A], the yeast fitness is reported as 0.698. Work on GUUCCGUCGGUGUAAUGGUAACGCGUCUCCCUCCUAAGGAGAAGACUGCGGGUUCGAGUCCCGUACGGAACG [U8C C11U] yielded a yeast fitness of 1.02. GUUCCGUCGGAGUAAUGGUAACGCGUCUCACUCCUAAGGAGAAGACUGCGGGUUCGAGUCCCGUACGGAACG [U8C C11A C30A] gave a yeast fitness of at most 0.5. For GUUCCGUCGGCGUAAUGGUAAUGCGUUUCCCUCCUAAGGAGAAGACUGCGGGUUCGACUCCCGUACGGAACG [U8C C22U C27U G58C], the yeast fitness was at most 0.5. With GUUCCGUCGGUGUAAUGGUAACGCGUCUCCCUCGUAAGGAGAAGACUGCGGGUUCGAGUCCCGUACGGAACG [U8C C11U C34G] the yeast fitness was at most 0.5. GUUCCGUCGGCGUAAUGGUAACGCGUUUCCCUCCUAAGGGGAAAACUGCGGGUUCGAGUCCAGUACGGAACG [U8C C27U A40G G44A C62A] showed a yeast fitness of at most 0.5. For GUUCCGUCGGCGUAAUGGUAACGGGUCUCCCUCCUAAGGAGAAGACUGCGGGUUAGAGUCCCGUACGGAACG [U8C C24G C55A], the yeast fitness was at most 0.5. Work on GUUCCGUCGGCGUAAUGGUAACGCGUGUACCUCCUAAGGAGAAGACUGCGGGUUCGAGUCCCGUACGGAGCG [U8C C27G C29A A70G] yielded a yeast fitness of at most 0.5. Variant GUUCCGUCGGUGUAAUGGUAGCGCGUCUCCCUCCUAAGGAGAAGACUGCGGGUUCGAGUCCCGUACGGAACG [U8C C11U A21G] has a yeast fitness of 0.7. GUUCCGUCGGCGUAAUGGUAACGCGUCUCCCUCCUAAGGAGAAGUCUGCGGGUUCGAGUCCCGUUCGGAACG [U8C A45U A65U] gave a yeast fitness of 0.709. Work on GUUCCGUCGGCGUAAUGGUAACGCGUCUCCCUCCUAAGGAGAAGACUGCGGGUUCGAGUCCCGUACGGCACG [U8C A69C] yielded a yeast fitness of 0.991. In the case of GUUCCGUCGGCGUAAUGGUAACGCGUCUCCCUCCUAAGGAGAAGACUGCGGGUUCGAGUCCCGUACGGUACG [U8C A69U], the yeast fitness is reported as 0.933. In the case of GUUCCGUCGGCGUAAUGGUAAUGCGUCUCCCUCCUAAGGAGAAGACUGCGGGUUCGAGUCCCGUACGGAACG [U8C C22U], the yeast fitness is reported as 0.768. Variant GUUCCGUCGGCGUAAUGGUAAAGCGUCUCCCUCCUAAGGAGAAGACUGCGGGUUCGAGUCCCGUACGGAACG [U8C C22A] has a yeast fitness of 0.932. In the case of GUUCCGUCGGCGUAAUGGUAACGCGUCUCCCUCCUAAGGAGAAGGCUGCGGGUUCGAGUCCCGUACGGAACG [U8C A45G], the yeast fitness is reported as 0.906. Work on GUUCCGUCGGCGUAAUGGUAACGUGUCUCCCUCCUAAGGAGCAGACUGCUGGUUCGAGUCCCGUACGGAACG [U8C C24U A42C G50U] yielded a yeast fitness of 0.674. In the case of GUUCCGUCGGCGUAAUGGUAAUGCGUCUCUCUUCUAAGGAGAAGCCUGCGGGUUCGAGUCCCGUACGGAACG [U8C C22U C30U C33U A45C], the yeast fitness is reported as at most 0.5. With GUUCCGUCGGGGUAAUGGUAACGCGUCUCCCUCCUAAGGAGAAGACUGCGGGUUCGAGUCCCAUAGGGAACG [U8C C11G G63A C66G] the yeast fitness was at most 0.5. GUUCCGUCGGCGUAAUGGUAACGCGUAUCCCUCCUAAGGAGCAGACUGCGGGUUCGAGUCCCGUACGGAACG [U8C C27A A42C] showed a yeast fitness of 0.532. GUUCCGUCGGAGUAAUGGUUACGCGUCUCCCUCCUAAGGAGAAGACUGCGGGUUCGAGUCCCGUAUGGAACG [U8C C11A A20U C66U] showed a yeast fitness of at most 0.5. GUUCCGUCGGCGUAAUGGUAACGCGUCUCCCUCCUAAGGAGACGACUGCGGGUUCGAGUCCCGUACGGAACG [U8C A43C] gave a yeast fitness of 0.939. GUUCCGUCGGCGUAAUGGUAACGCGUAUCCCUCCUAAGGGGAAGAGUGCGGGUUCGAGUCCGGUACGGAACG [U8C C27A A40G C46G C62G] showed a yeast fitness of at most 0.5. GUUCCGUCGGUGUAAUGGUAACGCGUCUCCCUCCUAAGGAGAAGAUUGAGGGUUCGAGUCCCGUACGGAACG [U8C C11U C46U C49A] gave a yeast fitness of at most 0.5. With GUUCCGUCGGCGUAAUGGUAACGCGUGUCCCUCCUAAGCAGAAGACUGCGGGUUCGAGUCCCGUACGGAACG [U8C C27G G39C] the yeast fitness was at most 0.5. Work on GUUCCGUCGGCGUAAUGGUAACGAGUCUCCCUCCUAAGGAGAAGACUGCGGGUUCGAGUCCCGUACGGAACG [U8C C24A] yielded a yeast fitness of 0.616. GUUCCGUCGGCGUAAUGGUAACGCGUCUCCCUCCUAAGGAGAUGACUGCCGGUUCGAGUCCCGUACGGAACG [U8C A43U G50C] showed a yeast fitness of at most 0.5. For GUUCCGUCGGCGUAAUGGUAACGCGUCUCCCUCCUAAGGAGAAGACUGCGGGUUCGUGUCUCGUACGGAACG [U8C A57U C61U], the yeast fitness was 0.536. GUUCCGUCGGCGUAAUGGUAACGCGUCUCCCUCCUAAGGAGAAGACUGCGGGUUCGAGUCCCGUGCGGAACG [U8C A65G] showed a yeast fitness of 0.929. In the case of GUUCCGUCGGCGUAAUGGUAACGCGUCUCCCUCCUAAGGAGAAGACUGCGGGUUCGAGUCCCGUCCGGAACG [U8C A65C], the yeast fitness is reported as 0.964. GUUCCGUCGGCGUAAUGGUAAGGCGUCUCCCUCCUAAGGAGAAGACCGCGGGGUCGAGUCCCGUACGGAACG [U8C C22G U47C U53G] showed a yeast fitness of at most 0.5. For GUUCCGUCGGCGUAAUGGUAAGGCGUUUCCCUCCUAAGGAGAAGACUGUGGGUUCGAGUCCCGCACGGAACG [U8C C22G C27U C49U U64C], the yeast fitness was at most 0.5. GUUCCGUCGGCGUAAUGGUAAUGCGUCUCCCUCCUAAGGAGAAGACUGCGGGUUCGACUCCCGUACGGAACG [U8C C22U G58C] showed a yeast fitness of at most 0.5. GUUCCGUCGGAGUAAUGGUAACGCGUCUCCCUCCUAAGGAGAAGACUGCGGGUUCGAGUCCCGUAGGGAACG [U8C C11A C66G] gave a yeast fitness of at most 0.5. In the case of GUUCCGUCGGCGUAAUGGUAACGCGUCUCCCUCCUAAGGAGUAGACUGCGGGUUCGAGUCCAGUAUGGAACG [U8C A42U C62A C66U], the yeast fitness is reported as at most 0.5. GUUCCGUCGGCGUAAUGGUAAAGCGUCUCCCUCCUCAGGAGAAGACUGCGGGUUCGAGUCCCAUACCGAACG [U8C C22A A36C G63A G67C] showed a yeast fitness of at most 0.5.

Source: the RNAGym collection of RNA variant scans (doi:10.1126/science.aae0568)
